# M1 antag – antagonists of human M1 muscarinic receptor. P11229. CHO-K1 hM1, Fluo-8 calcium fluorescence, ACh EC80 antagonist. inhibition, % at 3 µM. hit rate 1.3% among 360,000. AID 588852;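 active = percent inhibition above its own plate's cutoff, namely the mean of that plate's compound wells plus 3 SD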;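 also: peak over basal fluorescence ratio during 140 s after agonist addition; 0% = ACh EC80 plus DMSO and 100% = DMSO alone without agonist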
# M1 ag – activates human CHRM1 receptor; P11229; CHO-K1 hM1, Fluo-8 calcium fluorescence, agonist mode; 0% DMSO, 100% acetylcholine EC100; activation, % at 3 µM; hit rate 0.33% among 360,000;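 active = activation above the run's mean compound activation plus 3 SD, cut at about 16% in these data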;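 also: peak over basal fluorescence ratio within a 140 s kinetic read after compound addition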
# M1 PAM – potentiates human M1 receptor response to acetylcholine; P11229; CHO-K1 hM1, Fluo-8 calcium fluorescence, ACh EC20; 0% = ACh EC20, 100% = maximal ACh; activation, % at 3 µM; hit rate 0.088% among 360,000; AID 588819; in the data active = activation above about 19%, passing the limit was not always enough
# CHRM5 PAM – positive allosteric modulators of human muscarinic M5 receptor. P08912. AID 624038. hit rate 0.3% among 360,000. CHO-K1 hM5, Fluo-8 calcium, ACh EC20 PAM; 0% = ACh EC20, 100% = ACh EC100. activation, % at 3 µM;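 active = activation above the run cutoff, the mean activation of all test compounds plus 3 SD, cut at about 18% in these data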
# Target sequence (P08912 whole entry, looked up): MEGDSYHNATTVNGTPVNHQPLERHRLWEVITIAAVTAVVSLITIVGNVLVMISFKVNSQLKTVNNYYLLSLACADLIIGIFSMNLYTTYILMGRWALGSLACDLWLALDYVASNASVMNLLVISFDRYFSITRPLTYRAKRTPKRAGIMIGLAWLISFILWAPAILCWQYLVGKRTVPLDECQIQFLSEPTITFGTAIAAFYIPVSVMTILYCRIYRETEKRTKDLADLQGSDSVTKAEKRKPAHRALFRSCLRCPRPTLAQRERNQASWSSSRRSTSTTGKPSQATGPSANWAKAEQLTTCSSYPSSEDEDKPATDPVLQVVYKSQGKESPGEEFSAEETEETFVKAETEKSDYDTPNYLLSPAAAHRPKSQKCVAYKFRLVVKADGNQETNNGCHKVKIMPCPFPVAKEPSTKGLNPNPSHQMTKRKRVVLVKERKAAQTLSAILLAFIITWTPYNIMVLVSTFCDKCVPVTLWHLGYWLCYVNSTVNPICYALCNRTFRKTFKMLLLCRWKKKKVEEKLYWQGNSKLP
#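 Assay system – human M5 receptor in CHO-K1 cells · Read-out – % activation, ACh-normalized · Technique – Fluo-8 calcium fluorescence · Dosing – single-point, 3 µM nominal · Incubation – Fluo-8 loading 80 min at 37 °C plus 30 min room temperature · Repeats – singlicate, one well per test compound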
# CHRM5 antagonist – blocks acetylcholine activation of human M5 receptor; P08912; CHO-hM5 cells, Fluo-8 calcium fluorescence, ACh EC80; inhibition, % at 3 µM; hit rate 0.59% among 360,000; AID 624040;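 active = inhibition above a per-plate cutoff, the mean of that plate's test compounds plus 3 SD, cut at about 27% in these data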;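 also: 0% = acetylcholine EC80 with DMSO and 100% = DMSO without agonist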
# M5 ag – agonists of human muscarinic M5 receptor (CHRM5) | CHO-K1 hM5 cells, Fluo-8 calcium fluorescence; 0% DMSO wells, 100% maximal acetylcholine response | hit rate 0.19% among 360,000 | activation, % at 3 µM;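 active = activation above the run's mean over test compounds plus 3 SD, cut at about 23% in these data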;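 also: signal is peak over basal fluorescence ratio across the kinetic read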
# * = called active by the depositor; . = not tested or not shown. Sampled rows, rich in hits. Any-hit rate of the full collection: about 2%.
SMILES,M1 antag,M1 ag,M1 PAM,CHRM5 PAM,CHRM5 antagonist,M5 ag
COc1cc(OC)cc(C(=O)Nc2nc(CC(=O)NCc3ccccc3OC)cs2)c1,29*,-4,-12,-23,20,-2
c1ccc(CNc2nc(-c3ccccc3)nc3ccccc23)cc1,13,-2,-6,-3,8,-9
O=C(C[C@H]1C/C=C\C[C@H](Cc2ccc(F)cc2)C(=O)O[C@@H](c2ccccc2)CNC1=O)N[C@H](CO)Cc1ccccc1,9,37*,2,-2,16,12
CC(C)(C)OC(=O)NCCCCCc1cn([C@@H](CO)C(=O)NCCCCCCCCCCC(=O)N2CCN(C(=O)OC(C)(C)C)CC2)nn1,74*,-3,-36,-40,38*,1
COc1ccc([C@H]2N[C@]3(CCCN(CC4CCCCC4)C3=O)[C@H]3C(=O)N(Cc4ccccc4)C(=O)[C@@H]23)cc1,-2,-9,-1,-2,0,1
CC(C)=N/N=C(\c1cccc([N+](=O)[O-])c1)C12CN3CN(CN(C3)C1)C2,62*,15,-21,-19,9,-7
O=C(NC1CCCCC1)C(c1ccc(C(F)(F)F)cc1)n1c(=O)c(-c2ccco2)nc2ccccc21 (centres undefined),.,.,.,7,-8,1
CCN(CC)CCCNC(=O)CNC(=O)c1nn(-c2ccc(OC)cc2)c(=O)c2ccccc12,45*,-4,-13,-1,6,-9
c1ccn2cc(C34CC5CC(CC(C5)C3)C4)nc2c1,54*,-6,-23,-19,10,-18
CC(C)c1ccccc1NC(=O)Nc1nnc([C@@H]2C[C@H](O)[C@@H](CO)O2)s1,-12,5,23,2,-10,0
CCCCCCCCCCOC(=O)Cn1c(COc2ccccc2C)[n+](C)c2ccccc21,86*,-10,-30,-33,53*,-27
COc1cc(/C=C(/NC(=O)c2ccccc2)C(=O)N2CCN(C)CC2)c([N+](=O)[O-])cc1OC,-7,-5,6,-2,1,2
OCCN1CCN(CC/C=C2/c3ccccc3Sc3ccc(C(F)(F)F)cc32)CC1,36,-5,-24,-6,9,1
CSc1ccccc1C(=O)C1CCCN(Cc2c(C)n(C)n(-c3ccccc3)c2=O)C1 (centres undefined),79*,-13,-33,-2,0,-11
COc1ccc(N=Cc2c(O)c3ccccc3n2C(C)=O)cc1,-5,-4,4,-2,11,3
O=C(NC1CCSc2ccccc21)c1cccc(OC(F)F)c1 (centres undefined),-10,-9,5,0,-3,-6
CC1(C)CC(NS(=O)(=O)c2ccc3ccccc3c2)CC(C)(C)N1,-6,0,15,18*,-10,-2
Cc1cc(N2C(=O)c3ccc(C(=O)Nc4ccccc4O)cc3C2=O)no1,-8,-2,4,-5,28*,-5
COCCNC(=O)c1ccc(N2CC3CC(C2)c2cccc(=O)n2C3)c(NC(=O)c2ccccc2Cl)c1 (centres undefined),-19,26*,4,0,2,-2
Cc1cc(O)ccc1-c1cc(C(=O)NCc2ccc(F)cc2)[nH]n1,3,25*,-3,-3,-12,33*
Cc1ccc(N2CCN(C(C(=O)Nc3c(C)cccc3C)c3ccccc3OC(F)(F)F)CC2)cc1 (centres undefined),.,.,.,0,-1,-1
O=C(CSc1nnc(Cc2ccccc2)o1)c1ccc(F)cc1,4,1,2,0,3,-1
O=C(Nc1ccc(Cl)cc1)N1CCC(c2nc(-c3ccc(F)cc3)no2)CC1,58*,-4,-33,-24,47*,3
CCc1nnc(NC(=O)CCC(=O)N2CCN(Cc3ccc(F)cc3)CC2)s1,-9,16*,-2,-5,9,-2
CCOC1=C2[C@@H](CN(S(=O)(=O)c3ccc(C)cc3)[C@H]2c2ccccc2F)[C@H]2C(=O)N(C3CCCCC3)C(=O)[C@H]2C1,-15,-3,11,1,1,1
SMILES,M1 antag,M1 ag,M1 PAM,CHRM5 PAM,CHRM5 antagonist,M5 ag
CC(C1=C(CCN(C)C)Cc2ccccc21)c1ccccn1 (centres undefined),77*,-8,-30,-37,7,-13
OC[C@H]1O[C@@H](n2cnc3c(NCc4ccco4)ncnc32)[C@H](O)[C@@H]1O,-14,35*,-15,-17,6,45*
N#Cc1cccc(C(Br)S(=O)(=O)c2ccccc2)c1 (centres undefined),-1,-2,5,7,7,-3
CCCCc1c(-c2ccccc2F)ncn1CCc1ccccc1OC,.,.,.,-10,6,1
CCCCOc1ccc(S(=O)(=O)NC(=O)C2(C)CCN2C(=O)CCc2ccccc2)cc1 (centres undefined),-9,2,13,-3,6,1
COC(=O)C1(C)CCCC2(C)c3cc(OC)ccc3C(=O)C(Br)C12 (centres undefined),5,-7,-7,0,2,-1
COc1cccc(N2CCN(C(=O)CC(C)(C)CC3=NS(=O)(=O)c4ccccc4N3)CC2)c1,28,1,-25,-18,27*,2
O=[N+]([O-])c1cc(Br)cc(/C=N/n2cnnc2)c1O,6,2,1,1,6,4
C[C@@H]1CN([C@H](C)CO)C(=O)CCCn2cc(nn2)CO[C@H]1CN(C)C(=O)Nc1ccc2c(c1)OCO2,-8,-10,-1,-4,0,-3
CN(CC1CCCN(CCc2ccc(Cl)cc2)C1)C(=O)c1ccco1 (centres undefined),35*,-6,-16,-1,6,-8
Cc1cccc(OCCCn2c(=O)sc3ccccc32)c1,14,-5,-3,-8,-9,-12
Nc1ccn([C@@H]2O[C@H](CNCc3ccc(N4CCNCC4)cc3)[C@@H](O)[C@H]2O)c(=O)n1,-5,-9,-2,3,-21,2
Cc1cccc(NC(=O)c2nc[nH]c2C(=O)N[C@@H](C)CO)c1,-21,0,8,-1,-5,0
CC[n+]1c(/C=C/c2ccc(N(C)C)cc2)ccc2ccccc21,17,-12,1,1,5,0
Cn1cc(CNC(=O)c2cc(-c3ccccc3)nc3ccc(Br)cc23)cn1,9,-8,-10,-13,15,-1
CCCCNc1c(-c2cccc(-c3ccc(OC)cc3)c2)nc2ccc(C)cn12,59*,-8,-31,-39,34*,-5
CCOC(=O)c1sc(NC(=O)Nc2cccc(Cl)c2)cc1C,43*,3,-18,-18,37*,7

# From PubChem BioAssay
